Measured values: article PMC3737387 (Nuclear medicine and biology, 2013)
Values joined by “and” are separate entries in the source; they are usually repeats but may differ in a detail not shown here. Equal entries are not always repeated.

Tests used:
FAAH [1] = conditions: Phase II crossover study, pain associated with osteoarthritis; cited from earlier work
FAAH [2] = conditions: URB597 2 mg/kg ip; cited from earlier work
FAAH [3] = conditions: rodents; cited from earlier work
FAAH [4] = conditions: previously reported; cited from earlier work
[5] = HPLC analysis of plasma metabolites; format: in vivo; conditions: rat
Method in brief: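 Heparinized rat trunk blood is centrifuged, and the plasma is acidified with 20% (v/v) of 50% aqueous acetic acid. It is loaded onto an HLB capture column, eluted with 1% acetonitrile (2 mL/min, 4 min), then backflushed with 60% acetonitrile/water + 0.1 N ammonium formate (pH 4) onto C18. Detection is by coincidence-mode radio-flow. Eluent switches to 100% ethanol after the parent to detect lipophilic metabolites. Peaks are decay-corrected and integrated.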

FAAH [6] = molecular target: T1, FAAH (Rattus norvegicus, UniProt P97612); assay: Irreversible binding of [^11C]PF-04457845 to FAAH in the rat brain; format: in vivo
T1 sequence (P97612 1-579): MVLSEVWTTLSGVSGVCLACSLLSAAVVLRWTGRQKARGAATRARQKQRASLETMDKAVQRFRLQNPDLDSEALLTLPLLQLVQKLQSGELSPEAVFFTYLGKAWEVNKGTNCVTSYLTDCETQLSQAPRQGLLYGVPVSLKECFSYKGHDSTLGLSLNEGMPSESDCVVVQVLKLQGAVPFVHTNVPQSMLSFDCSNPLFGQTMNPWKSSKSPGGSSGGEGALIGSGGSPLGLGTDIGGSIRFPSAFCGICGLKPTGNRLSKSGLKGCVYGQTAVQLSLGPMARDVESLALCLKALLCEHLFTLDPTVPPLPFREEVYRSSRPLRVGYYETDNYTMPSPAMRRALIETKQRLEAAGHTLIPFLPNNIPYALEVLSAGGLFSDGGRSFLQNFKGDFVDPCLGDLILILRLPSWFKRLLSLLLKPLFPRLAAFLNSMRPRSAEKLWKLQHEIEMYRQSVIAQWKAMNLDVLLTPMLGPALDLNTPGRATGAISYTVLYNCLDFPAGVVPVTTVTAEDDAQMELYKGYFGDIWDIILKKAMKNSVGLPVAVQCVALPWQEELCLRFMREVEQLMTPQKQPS

[7] = Ex vivo biodistribution of [^11C]PF-04457845 in conscious rat brain and plasma; conditions: for Ex vivo biodistribution, Cerebellum / Ex vivo biodistribution, Cortex / Ex vivo biodistribution, Hypothalamus / Ex vivo biodistribution, Plasma / Ex vivo biodistribution, Rest of Brain: n = 4
FAAH [8] = molecular target: T1, FAAH; assay: Pharmacological blocking of [^11C]PF-04457845 uptake in rat brain; format: in vivo; conditions: control vs URB597 (2 mg/kg ip) pretreated group; 40 min post injection
FAAH [9] = conditions: rodents, cited from earlier work

O=C(Nc1cccnn1)N1CCC(=Cc2cccc(Oc3ccc(C(F)(F)F)cn3)c2)CC1 [PF-04457845]
analgesic effect (FAAH [1]): did not induce an analgesic effect | endocannabinoid levels in blood (FAAH [1]): modulate endocannabinoid levels in blood

NC(=O)c1cccc(-c2cccc(OC(=O)NC3CCCCC3)c2)c1 [URB597, 3′-carbamoyl-[1,1′-biphenyl]-3-yl-cyclohexylcarbamate]
FAAH enzyme inactivated in rodent brains (FAAH [2]): > 90% and 90%

COc1ccc(NC(=O)Oc2ccc[11c](-c3ccccc3)c2)cc1 [[^11C]1,1′-biphenyl-3-yl-(4-methoxyphenyl)carbamate]
brain uptake (FAAH [3]): low brain uptake | specific binding (FAAH [3]): no detectable specific binding

O=[11C](NC1CCCCC1)Oc1ccc(O)c(-c2ccccc2)c1 [[^11C]CURB, [^11C-carbonyl]-6-hydroxy-[1,1′-biphenyl]-3-yl-cyclohexylcarbamate]
level of specific binding (FAAH [4]): 80%

O=C(Nc1cccnn1)N1CCC(=Cc2cccc(Oc3ccc(C(F)(F)F)cn3)c2)CC1 [[^11C]PF-04457845]
parent radiotracer remaining in plasma ([5]; 15 min post injection): 82% | parent radiotracer remaining in plasma ([5]; 40 min post injection): 73% | parent radiotracer remaining in plasma ([5]; 60 min post injection): 66% | lipophilic metabolite, share of total radioactivity present in plasma ([5]; later time-points): 3 – 3.5% | SBR (specific to non-specific binding ratio) to FAAH from extraction studies (FAAH [6]; rat whole brain, ([95/5]-1)): > 18 | radioactivity irreversibly bound to brain tissue (FAAH [6]; rat, 2 min post injection): 84% | extractable brain radioactivity (FAAH [6]; rat, 40 min post injection): 2% | radioactivity in whole brain that is FAAH-bound (FAAH [6]; rat, 40 min post injection): > 95% | radioactivity irreversibly bound to brain tissue (FAAH [6]; rat, 40 min post injection): 98% | radioactivity bound to brain parenchyma (FAAH [6]; rat, after ip pre-treatment with URB597 (2 mg/kg)): 5% | brain uptake ([7]; conscious rats, tail-vein injection, across regions and time points): 1.2 to 4.4 SUV | Ex vivo biodistribution, Cerebellum ([7]; rat, 2 min post iv injection): 1.87 ± 0.05 SUV | Ex vivo biodistribution, Cortex ([7]; rat, 2 min post iv injection): 2.22 ± 0.06 SUV | Ex vivo biodistribution, Hypothalamus ([7]; rat, 2 min post iv injection): 1.29 ± 0.05 SUV | Ex vivo biodistribution, Plasma ([7]; rat, 2 min post iv injection): 1.03 ± 0.19 SUV | Ex vivo biodistribution, Rest of Brain ([7]; rat, 2 min post iv injection): 1.51 ± 0.08 SUV | Ex vivo biodistribution, Cerebellum ([7]; rat, 15 min post iv injection): 3.17 ± 0.10 SUV | Ex vivo biodistribution, Cortex ([7]; rat, 15 min post iv injection): 3.64 ± 0.24 SUV | Ex vivo biodistribution, Hypothalamus ([7]; rat, 15 min post iv injection): 1.96 ± 0.10 SUV | Ex vivo biodistribution, Plasma ([7]; rat, 15 min post iv injection): 0.33 ± 0.04 SUV | Ex vivo biodistribution, Rest of Brain ([7]; rat, 15 min post iv injection): 2.44 ± 0.07 SUV | Ex vivo biodistribution, Cerebellum ([7]; rat, 40 min post iv injection): 3.56 ± 0.10 SUV | Ex vivo biodistribution, Cortex ([7]; rat, 40 min post iv injection): 4.11 ± 0.30 SUV | Ex vivo biodistribution, Hypothalamus ([7]; rat, 40 min post iv injection): 2.18 ± 0.20 SUV | Ex vivo biodistribution, Plasma ([7]; rat, 40 min post iv injection): 0.12 ± 0.01 SUV | Ex vivo biodistribution, Rest of Brain ([7]; rat, 40 min post iv injection): 2.77 ± 0.24 SUV | Ex vivo biodistribution, Cerebellum ([7]; rat, 60 min post iv injection): 3.42 ± 0.34 SUV | Ex vivo biodistribution, Cortex ([7]; rat, 60 min post iv injection): 3.92 ± 0.37 SUV | Ex vivo biodistribution, Hypothalamus ([7]; rat, 60 min post iv injection): 2.10 ±0.31 SUV | Ex vivo biodistribution, Plasma ([7]; rat, 60 min post iv injection): 0.09 ± 0.03 SUV | Ex vivo biodistribution, Rest of Brain ([7]; rat, 60 min post iv injection): 2.59 ± 0.19 SUV | time at which brain uptake reaches a plateau ([7]; rat, post injection): 40 min | specific to non-specific binding ratio, cerebellum (FAAH [8]): 3.4 | specific to non-specific binding ratio, cortex (FAAH [8]): 4.2 | specific to non-specific binding ratio, hypothalamus (FAAH [8]): 2.5

O=C(Nc1cccnn1)N1CCC(=Cc2cccc(Oc3ccc(OCC[18F])cn3)c2)CC1 [[^18F]PF-9811, 4-(3-((5-(2-[^18F]fluoroethoxy)pyridine-2-yl)oxy)benzylidene)-N-(pyridazin-3-yl)piperidine-1-carboxamide]
brain uptake in the cortex (FAAH [9]; 90 min): 0.8 SUV | specific to non-specific binding ratios (FAAH [9]): 2.3 – 2.6
